Entries after “also recorded” stand apart in the source; their conditions may differ.
What was measured:
RecA = RecA (Escherichia coli, UniProt P0A7G6); test: Effect on RecA in vitro; assay type: biochemical; conditions: Supplementary Fig. 1
HEK293T cells = test: eGFP-RAD52 foci formation after ionizing radiation; assay type: cell-based
Procedure, shortened: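 HEK293T cells expressing eGFP-RAD52 treated with test compound at several concentrations and exposed to ionizing radiation. DAPI-counterstained nuclei imaged, and the percent of cells with ≥ 5 eGFP-RAD52 foci scored. Values are average ± s.e.m. of 3 independent experiments; two-tailed Student's t-test.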

[1] = system: BRCA deficient cells (VC8, HCC1937); test: Annexin V staining; assay type: cell-based; conditions: BRCA deficient vs proficient cells
[2] = system: VC8 cells (BRCA2 defective); test: Cell viability / proliferation; assay type: cell-based, Chinese hamster; conditions: 75 μM 6-OH-dopa
Procedure, shortened: (§1)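 Each BRCA-deficient line tested alongside its BRCA-proficient counterpart after single-concentration test compound (olaparib or siRNA in some panels). Relative viability reported as mean ± s.e.m. of triplicates, with two-tailed Student's t-test.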

RAD52 WT = target: T1, RAD52 WT (Homo sapiens, UniProt P43351); test: Fluorescence polarization; assay type: binding; conditions: for Inhibition of RAD52 ssDNA binding: in vitro, Supplementary Fig. 1
T1 sequence (P43351 1-418): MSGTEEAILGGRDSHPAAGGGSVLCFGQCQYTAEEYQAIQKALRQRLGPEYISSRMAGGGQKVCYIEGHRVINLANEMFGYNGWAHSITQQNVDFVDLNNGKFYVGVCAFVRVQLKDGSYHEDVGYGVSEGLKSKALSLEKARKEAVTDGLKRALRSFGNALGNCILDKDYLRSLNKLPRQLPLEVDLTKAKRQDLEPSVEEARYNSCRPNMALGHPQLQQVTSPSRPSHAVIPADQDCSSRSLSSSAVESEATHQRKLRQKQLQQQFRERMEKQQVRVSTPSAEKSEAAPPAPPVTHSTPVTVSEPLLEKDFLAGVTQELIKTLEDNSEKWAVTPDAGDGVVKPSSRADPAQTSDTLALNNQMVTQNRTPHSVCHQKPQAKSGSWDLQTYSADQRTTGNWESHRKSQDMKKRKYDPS

[3] = system: MDA-MB-436 cells complemented with BRCA1; test: eGFP-RAD52 foci formation after ionizing radiation; assay type: cell-based; conditions: MDA-MB-436 BRCA1 complemented
Procedure, shortened: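 BRCA1-complemented MDA-MB-436 cells expressing eGFP-RAD52 were given test compound, then ionizing radiation, with or without IR as control. Nuclei stained with DAPI. Cells with ≥5 eGFP-RAD52 foci counted as percent of total. Mean ± s.e.m. of 3 independent experiments.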

MDA-MB-436 cells = test: γH2AX foci; assay type: cell-based; conditions: more pronounced in BRCA deficient cells
[4] = target: T2, RAD52 1-209 undecamer ring (Homo sapiens, UniProt P43351); test: Light scattering of RAD52 1-209; assay type: biochemical
T2 sequence (P43351 1-209): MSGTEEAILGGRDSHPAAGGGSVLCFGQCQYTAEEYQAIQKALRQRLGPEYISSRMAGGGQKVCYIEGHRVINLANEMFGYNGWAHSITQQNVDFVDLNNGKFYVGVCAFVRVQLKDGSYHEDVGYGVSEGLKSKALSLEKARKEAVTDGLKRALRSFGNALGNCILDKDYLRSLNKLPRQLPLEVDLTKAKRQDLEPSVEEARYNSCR
Procedure, shortened: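 RAD52 1-209 (purified by a published method) incubated with or without test compound in 1 M or 0.15 M NaCl. Species sizes measured by light scattering. Buffer-only and compound-only controls included.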

RAD52 = RAD52 (Homo sapiens, UniProt P43351); test: EMSA with excess ssDNA substrate; assay type: binding; conditions: 25 μM
Procedure, shortened: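 RAD52 binding to an excess of Cy3-labelled ssDNA substrate in the presence of 25 μM test compound. Complexes resolved by EMSA on a non-denaturing gel.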

[5] = system: MDA-MB-436 cells (BRCA1 deficient and BRCA1 complemented); test: Cell viability; assay type: cell-based; conditions: for Viability of BRCA1 deficient MDA-MB-436 cells: 3 day time course, 20 μM 6-OH-dopa
Procedure, shortened: as §1

[6] = target: T2, RAD52 1-209 undecamer ring; test: Native gel electrophoresis of RAD52 1-209 composition; assay type: biochemical
AML patient cells = test: Clonogenic survival; assay type: cell-based
Procedure, shortened: (§2)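 Colony-forming survival of BRCA-deficient and BRCA-proficient leukemia patient cells after test compound or olaparib. Each data point pools cells from 3 different patients. Mean ± s.e.m. of 3 independent experiments.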

[7] = system: HCC1937 cells (BRCA1 deficient); test: Cell viability; assay type: cell-based; conditions: 5 μM 6-OH-dopa
Procedure, shortened: as §1

SSA in U20S cells = test: SSA GFP reporter assay; assay type: cell-based; conditions: 5 μM
Procedure, shortened: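 U20S cells carrying an SSA reporter exposed to test compounds at 5 μM. RAD52 siRNA versus scrambled siRNA serves as pathway control, with knockdown checked by western blot. Values are mean ± s.e.m. of triplicates, some from 3 separate experiments; two-tailed Student's t-test.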

[8] = system: BRCA deficient and proficient cell lines; test: Clonogenic survival assay; assay type: cell-based
Procedure, shortened: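 Clonogenic survival of BRCA-deficient and BRCA-proficient cell lines treated with test compound or olaparib. Mean ± s.e.m. of 3 independent experiments.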

[9] = system: BRCA1 deficient CML patient cells; test: Clonogenic survival; assay type: cell-based
Procedure, shortened: as §2

RAD51 = RAD51 (Homo sapiens, UniProt Q06609); test: Fluorescence polarization; assay type: binding; conditions: in vitro, FP, 280 nM RAD51, 1 mM ATP
Procedure, shortened: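 Human RAD51 (280 nM) with 1 mM ATP, 10 nM FAM-labelled ssDNA and varied test compound in pH 7.5 Tris buffer (25 mM NaCl, 0.5 mM MgCl2, 1 mM DTT, 0.01% NP-40, 0.1 mg/mL BSA). Incubated 30 min at room temp, then fluorescence polarization read. Inhibition of ssDNA binding taken from FP.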

[10] = target: RAD52 1-209 (ssDNA binding domain) (Homo sapiens, UniProt P43351); test: Fluorescence polarization
RAD52-ssDNA complexes = RAD52-ssDNA complexes (Homo sapiens, UniProt P43351); test: Dissociation of pre-formed RAD52-ssDNA complexes; assay type: binding; conditions: 30 μM, FP measured 2 min after addition
Procedure, shortened: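 RAD52–ssDNA complexes pre-formed and equilibrated for 30 min before 30 μM test compound was added. FP read 2 min later against a DNA-only control, with mean ± s.d. of 3 independent experiments. Dissociation was also tested by EMSA on non-denaturing gels.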

[11] = system: CAPAN-1 cells (BRCA2 defective); test: Cell viability / proliferation; assay type: cell-based; conditions: 10 μM 6-OH-dopa, 20 μM olaparib
Procedure, shortened: as §1

ssDNA = test: Interaction of small molecule with ssDNA; assay type: binding; conditions: Supplementary Fig. 1
NHEJ in U20S cells = test: NHEJ GFP reporter assay; assay type: cell-based; conditions: 5 μM
Procedure, shortened: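 NHEJ GFP reporter in U2OS cells, run with or without 5 μM test compound. Mean ± s.e.m. of two separate experiments, each in triplicate.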

[12] = system: BCR-ABL transformed murine hematopoietic 32Dcl3 cells expressing eGFP-RAD52; test: eGFP-RAD52 foci formation after cisplatin; assay type: cell-based; conditions: cisplatin treated 32Dcl3 BCR-ABL cells
Procedure, shortened: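 Cells expressing eGFP-RAD52 pre-incubated with DMSO or test compound at several concentrations, then treated with cisplatin. Fraction of cells with eGFP-RAD52 foci scored by fluorescence microscopy. Values are mean ± s.e.m. of triplicates; two-tailed Student's t-test.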

HR in U20S cells = test: HR GFP reporter assay; assay type: cell-based
native gel or EMSA = target: the molecule itself; test: native gel or EMSA
light scattering [13] = target: the molecule itself; test: light scattering
light scattering [14] = target: the molecule itself; test: light scattering; remark: listed apart in the source

Chain of RAD51 (Q06609 whole entry, species assumed): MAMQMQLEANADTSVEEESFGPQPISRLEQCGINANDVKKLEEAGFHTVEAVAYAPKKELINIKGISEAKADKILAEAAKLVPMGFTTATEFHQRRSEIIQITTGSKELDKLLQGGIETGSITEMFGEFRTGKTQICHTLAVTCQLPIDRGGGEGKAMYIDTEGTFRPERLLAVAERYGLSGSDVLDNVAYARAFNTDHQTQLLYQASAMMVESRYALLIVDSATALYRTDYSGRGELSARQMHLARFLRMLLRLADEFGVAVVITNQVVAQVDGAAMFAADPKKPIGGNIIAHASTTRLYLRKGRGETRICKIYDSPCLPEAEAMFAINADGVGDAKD
Chain of RecA (P0A7G6 whole entry, species assumed): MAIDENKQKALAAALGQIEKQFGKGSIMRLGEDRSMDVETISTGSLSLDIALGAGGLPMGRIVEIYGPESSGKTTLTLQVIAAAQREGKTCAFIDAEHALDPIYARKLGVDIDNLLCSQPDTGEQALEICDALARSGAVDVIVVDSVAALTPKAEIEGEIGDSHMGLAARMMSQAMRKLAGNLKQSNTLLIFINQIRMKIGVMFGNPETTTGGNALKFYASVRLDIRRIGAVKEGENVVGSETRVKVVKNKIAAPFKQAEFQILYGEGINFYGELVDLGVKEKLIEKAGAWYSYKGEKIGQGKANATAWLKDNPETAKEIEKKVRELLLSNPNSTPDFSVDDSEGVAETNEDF

Molecule: NC(Cc1cc(O)c(O)cc1O)C(=O)O (racemic) [6-OH-dopa, 6-hydroxy-DL-dopa]
- Effect on RecA (RecA): very little effect
- eGFP-RAD52 foci (HEK293T cells): decreased the number of eGFP-RAD52 foci in a dose dependent manner
- Apoptosis indicated by annexin V staining [1]: specifically increased apoptosis
- Proliferation of VC8 cells [2]: selectively halted the proliferation
- IC50 (RAD52 WT): 1100 nM
- Percent lower IC50 for RAD52 WT compared to RAD52 1-209 (RAD52 WT): 31%
- eGFP-RAD52 foci [3]: inhibited eGFP-RAD52 foci
- DNA damage indicated by γH2AX foci (MDA-MB-436 cells): substantial increase in DNA damage
- Size of RAD52 1-209 species produced ([4]; high salt (1 M NaCl)): 48.3 kDa
- Size of RAD52 1-209 species produced ([4]; low salt (0.15 M NaCl)): 48.3 kDa
- Undecamers (270 kDa) converted into dimers (48.3 kDa) ([4]; low salt (0.15 M NaCl)): 100%
- Inhibition of RAD52 in the presence of ~100-fold excess of ssDNA substrate (RAD52): continued to inhibit RAD52
- Viability of BRCA1 deficient MDA-MB-436 cells [5]: nearly identical reduction in viability
- Viability of BRCA1 deficient MDA-MB-436 cells when RAD52 expression was suppressed ([5]; RAD52 siRNA): lost its ability to significantly reduce the viability
- Effect on RAD52 1-209 composition [6]: dissociates RAD52 complexes
- Colony formation by AML patient cells expressing normal levels of BRCA1/2 (AML patient cells): little effects
- Viability of HCC1937 cells [7]: selectively reduced the viability
- Effect on SSA (SSA in U20S cells): consistently inhibited SSA
- Clonogenic survival of BRCA deficient cell lines [8]: inhibited the survival
- Clonogenic survival of BRCA proficient cells ([8]; at the given doses): little or no effect
- Survival of BRCA1 deficient CML patient cells [9]: significant reduction in the survival
- Effect on RAD51 (RAD51): little or no effect; also recorded: no effect
- IC50 [10]: 1600 nM
- Dissociation of pre-formed RAD52-ssDNA complexes (RAD52-ssDNA complexes): fully dissociated RAD52-ssDNA complexes
- Proliferation of CAPAN-1 cells [11]: selectively halted the proliferation
- Interaction with ssDNA (ssDNA): does not interact with ssDNA
- Effect on NHEJ (NHEJ in U20S cells): only slightly inhibited NHEJ
- eGFP-RAD52 foci formation [12]: suppressed eGFP-RAD52 foci formation in a dose dependent manner
- Effect on HR when RAD52 was suppressed (HR in U20S cells; RAD52 siRNA): had no effect on HR
- Effect on HR (HR in U20S cells; U20S cells, 5 μM): little or no reduction in HR

Molecule: NC(Cc1ccccc1O)C(=O)O (racemic) [DL-o-tyrosine, reference compound]
- Inhibition of RAD52 ssDNA binding (RAD52 WT): failed to inhibit RAD52
- Effect on RAD52 1-209 composition [6]: had no effect on RAD52 1-209 composition

Molecule: N[C@H](C(=O)O)[C@H](O)c1ccc(O)c(O)c1 [L-DOPS, reference compound]
- Inhibition of RAD52 ssDNA binding (RAD52 WT): failed to inhibit
- Effect on SSA (SSA in U20S cells): failed to inhibit SSA

Molecule: O=C(c1cc(Cc2n[nH]c(=O)c3ccccc23)ccc1F)N1CCN(C(=O)C2CC2)CC1 [olaparib, reference compound]
- Viability of BRCA1 deficient MDA-MB-436 cells [5]: selectively reduced the viability
- Colony formation by AML patient cells expressing normal levels of BRCA1/2 (AML patient cells): little effects

B1: RAD52 WT (wild-type, full-length RAD52, Histidine-tagged) (natural protein, human, UniProt P43351 1-418, looked up)
chain: MSGTEEAILGGRDSHPAAGGGSVLCFGQCQYTAEEYQAIQKALRQRLGPEYISSRMAGGGQKVCYIEGHRVINLANEMFGYNGWAHSITQQNVDFVDLNNGKFYVGVCAFVRVQLKDGSYHEDVGYGVSEGLKSKALSLEKARKEAVTDGLKRALRSFGNALGNCILDKDYLRSLNKLPRQLPLEVDLTKAKRQDLEPSVEEARYNSCRPNMALGHPQLQQVTSPSRPSHAVIPADQDCSSRSLSSSAVESEATHQRKLRQKQLQQQFRERMEKQQVRVSTPSAEKSEAAPPAPPVTHSTPVTVSEPLLEKDFLAGVTQELIKTLEDNSEKWAVTPDAGDGVVKPSSRADPAQTSDTLALNNQMVTQNRTPHSVCHQKPQAKSGSWDLQTYSADQRTTGNWESHRKSQDMKKRKYDPS
- stoichiometry N (native gel or EMSA): 14

B2: RAD52 1-209 (RAD52 ssDNA binding domain, residues 1-209) (domain or fragment, human, UniProt P43351 1-209, looked up)
chain: MSGTEEAILGGRDSHPAAGGGSVLCFGQCQYTAEEYQAIQKALRQRLGPEYISSRMAGGGQKVCYIEGHRVINLANEMFGYNGWAHSITQQNVDFVDLNNGKFYVGVCAFVRVQLKDGSYHEDVGYGVSEGLKSKALSLEKARKEAVTDGLKRALRSFGNALGNCILDKDYLRSLNKLPRQLPLEVDLTKAKRQDLEPSVEEARYNSCR
- stoichiometry N (light scattering [13]): 2
- stoichiometry N (light scattering [14]): 11

Reference: PMC4701204 (Chemistry & biology, 2015)
